The text below walks through data of ChEMBL document CHEMBL1138199, “Identification of compounds with anti-West Nile Virus activity” (J Med Chem, 2006).

System in one data set: not listed separately
Put plainly: Therapeutic index (CC50/EC50) in Vero cells. The data set is classed as cell-based. To be noted: monkey, read-out: Ratio CC50/EC50. The method, boiled down:
(§1)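 TI computed as CC50/EC50, using MTT CC50 and replicon EC50 in BHK-21 cells, or MTT CC50 and Rluc-FL-WNV EC50 in Vero cells.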
Regarding `O=C(c1cccc2c(NCCc3c[nH]c4ccccc34)c3ccccc3nc12)N1CCOCC1`, the selectivity ratio was below 2.

Regarding `CN1CCN(C(=O)c2ccc3nc4ccccc4c(NCCc4c[nH]c5ccccc45)c3c2)CC1`, the selectivity ratio turned out to be 2.6.

`CN1CCN(C(=O)c2ccc3nc4ccccc4c(Oc4ccccc4)c3c2)CC1`: the selectivity ratio came out at 4.

Regarding `CCN(CC)C(=O)c1ccc2c(NC3CCN(Cc4ccccc4)CC3)c3ccccc3nc2c1`, the selectivity ratio turned out to be 2.7.

`CCN(CC)C(=O)c1cccc2c(NC3CCN(Cc4ccccc4)CC3)c3ccccc3nc12`: the selectivity ratio amounted to 3.4.

Take `CN1CCN(C(=O)c2cccc3c(NCCc4c[nH]c5ccccc45)c4ccccc4nc23)CC1`: the selectivity ratio worked out at 2.8.

For `CN1CCN(C(=O)c2ccc3c(Oc4ccccc4)c4ccccc4nc3c2)CC1`, the selectivity ratio was 1.4.

Consider `O=C(c1cccc2c(Oc3ccccc3)c3ccccc3nc12)N1CCOCC1`, for which the selectivity ratio is 2.

System in the next data set: not listed separately
Put plainly: Therapeutic index (CC50/EC50) in BHK21 cells. In kind it is cell-based, BHK-21. To be noted: hamster, read-out: Ratio CC50/EC50. Summed up:
as §1
With `O=C(c1cccc2c(NCCc3c[nH]c4ccccc34)c3ccccc3nc12)N1CCOCC1`, the selectivity ratio is 13.

Consider `CN1CCN(C(=O)c2ccc3nc4ccccc4c(NCCc4c[nH]c5ccccc45)c3c2)CC1`, for which the selectivity ratio was 6.1.

`CN1CCN(C(=O)c2ccc3nc4ccccc4c(Oc4ccccc4)c3c2)CC1`: the selectivity ratio is 4.7.

As to `CCN(CC)C(=O)c1ccc2c(NC3CCN(Cc4ccccc4)CC3)c3ccccc3nc2c1`, the selectivity ratio stood at 12.

As to `CCN(CC)C(=O)c1cccc2c(NC3CCN(Cc4ccccc4)CC3)c3ccccc3nc12`, the selectivity ratio stood at 44.

For the compound `CN1CCN(C(=O)c2cccc3c(NCCc4c[nH]c5ccccc45)c4ccccc4nc23)CC1`, the selectivity ratio was 14.

Turning to `CN1CCN(C(=O)c2ccc3c(Oc4ccccc4)c4ccccc4nc3c2)CC1`, the selectivity ratio is 3.6.

On to `O=C(c1cccc2c(Oc3ccccc3)c3ccccc3nc12)N1CCOCC1`, for which the selectivity ratio is below 5.1.

In the next data set the test system is West Nile virus. Put plainly: Inhibition of Rluc-FL-WNV replicon in Vero cells. The data set is classed as functional, organism-based.
Details: not given
The method, boiled down: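 Vero cells infected with full-length WNV carrying Renilla luciferase reporter (Rluc-FL-WNV), covering entry, replication and assembly; inhibition read as suppression of luciferase signal. Compounds first screened at 30 µM in 1% DMSO final, then EC50 (µM) determined.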
With `O=C(c1cccc2c(NCCc3c[nH]c4ccccc34)c3ccccc3nc12)N1CCOCC1`, the EC50 (usually the concentration that produces a half-maximal response) is above 30 µM.

`CN1CCN(C(=O)c2ccc3nc4ccccc4c(NCCc4c[nH]c5ccccc45)c3c2)CC1` had an EC50 of 25 µM.

For the compound `CN1CCN(C(=O)c2ccc3nc4ccccc4c(Oc4ccccc4)c3c2)CC1`, it took 20 µM to reach a half-maximal effect (EC50).

`CCN(CC)C(=O)c1ccc2c(NC3CCN(Cc4ccccc4)CC3)c3ccccc3nc2c1` yielded an EC50 of 20 µM.

On to `CCN(CC)C(=O)c1cccc2c(NC3CCN(Cc4ccccc4)CC3)c3ccccc3nc12`, for which the EC50 was found to be 22 µM.

Turning to `CN1CCN(C(=O)c2cccc3c(NCCc4c[nH]c5ccccc45)c4ccccc4nc23)CC1`, the concentration giving a half-maximal response (EC50) amounted to 18 µM.

Compound `CN1CCN(C(=O)c2ccc3c(Oc4ccccc4)c4ccccc4nc3c2)CC1` had a 50% effective concentration (EC50) of 28 µM.

In turn, `O=C(c1cccc2c(Oc3ccccc3)c3ccccc3nc12)N1CCOCC1` returned a concentration giving a half-maximal response (EC50) of 22 µM.

The next data set concerns BHK-21. Put plainly: Inhibition of West Nile virus VLP replicon in BHK21 cell line. The data set is classed as functional, cell-based. To be noted: Mesocricetus auratus. Summed up:
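Naive BHK-21 cells infected with virus-like particles, made by expressing WNV structural proteins in cells carrying the Rluc-Neo-Rep replicon, which package replicon RNA. This captures entry and replication but not assembly. Inhibition is read as suppression of Renilla luciferase signal. Compounds were given in 1% DMSO final, and EC50 is in µM.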
As for `O=C(c1cccc2c(NCCc3c[nH]c4ccccc34)c3ccccc3nc12)N1CCOCC1`, the EC50 was determined as 23 µM.

The compound `CN1CCN(C(=O)c2ccc3nc4ccccc4c(NCCc4c[nH]c5ccccc45)c3c2)CC1` had a concentration for a half-maximal effect (EC50) of 27 µM.

`CN1CCN(C(=O)c2ccc3nc4ccccc4c(Oc4ccccc4)c3c2)CC1` had a 50% effective concentration (EC50) of 20 µM.

`CCN(CC)C(=O)c1ccc2c(NC3CCN(Cc4ccccc4)CC3)c3ccccc3nc2c1` gave an EC50 of 6 µM. Against the preceding compound, the EC50 is about 3.3-fold lower.

For the compound `CCN(CC)C(=O)c1cccc2c(NC3CCN(Cc4ccccc4)CC3)c3ccccc3nc12`, the 50% effective concentration (EC50) came to 20 µM.

With `CN1CCN(C(=O)c2cccc3c(NCCc4c[nH]c5ccccc45)c4ccccc4nc23)CC1`, the EC50 was determined as 17 µM.

Compound `CN1CCN(C(=O)c2ccc3c(Oc4ccccc4)c4ccccc4nc3c2)CC1` registered a half-maximal effective concentration (EC50) of 18 µM.

`O=C(c1cccc2c(Oc3ccccc3)c3ccccc3nc12)N1CCOCC1` registered an EC50 above 30 µM.

A further data set has as its system West Nile virus. Put plainly: Inhibition of West Nile viral Rluc-Neo-Rep in BHK21 cell line. The data set is classed as functional, organism-based. Conditions: BHK-21. The method, boiled down:
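BHK-21 cell line stably carrying Rluc-Neo-Rep replicon; inhibition read as suppression of Renilla luciferase signal. Initial screen at 30 µM, 1% DMSO final; EC50 (µM) then determined.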
For the compound `O=C(c1cccc2c(NCCc3c[nH]c4ccccc34)c3ccccc3nc12)N1CCOCC1`, a half-maximal response (EC50) required 20 µM. This lies in the double-digit micromolar range.

Turning to `CN1CCN(C(=O)c2ccc3nc4ccccc4c(NCCc4c[nH]c5ccccc45)c3c2)CC1`, a half-maximal effect (EC50) was put at 28 µM. The EC50 values of the last two compounds are within 1.5-fold of each other.

As for `CN1CCN(C(=O)c2ccc3nc4ccccc4c(Oc4ccccc4)c3c2)CC1`, the half-maximal effective concentration (EC50) was found to be 21 µM. This EC50 and that of the compound before are within 1.5-fold of each other.

For `CCN(CC)C(=O)c1ccc2c(NC3CCN(Cc4ccccc4)CC3)c3ccccc3nc2c1`, the midpoint of the response, the EC50, lay at 12.5 µM.

The compound `CCN(CC)C(=O)c1cccc2c(NC3CCN(Cc4ccccc4)CC3)c3ccccc3nc12` returned an EC50 of 8 µM.

Take `CN1CCN(C(=O)c2cccc3c(NCCc4c[nH]c5ccccc45)c4ccccc4nc23)CC1`: the EC50 is 10.5 µM.

`CN1CCN(C(=O)c2ccc3c(Oc4ccccc4)c4ccccc4nc3c2)CC1`: the 50% effective concentration (EC50) came to 28 µM.

In turn, `O=C(c1cccc2c(Oc3ccccc3)c3ccccc3nc12)N1CCOCC1` yielded an EC50 above 30 µM.

Another data set has as its system BHK-21. Put plainly: Cytotoxicity against BHK21 cell line by MTT assay. In kind it is functional. Conditions: Mesocricetus auratus. Summed up:
(§2)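 MTT cytotoxicity assay run in BHK-21 and Vero cells on compounds giving >50% Rluc inhibition in the primary screens; CC50 reported in µM.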
In general terms: Formazan colour is commonly taken as a measure of viable cells.
As to `O=C(c1cccc2c(NCCc3c[nH]c4ccccc34)c3ccccc3nc12)N1CCOCC1`, half-maximal cytotoxicity (CC50) was put at 250 µM.

Regarding `CN1CCN(C(=O)c2ccc3nc4ccccc4c(NCCc4c[nH]c5ccccc45)c3c2)CC1`, it took 170 µM to reach half-maximal cytotoxicity (CC50).

For `CN1CCN(C(=O)c2ccc3nc4ccccc4c(Oc4ccccc4)c3c2)CC1`, the CC50 – broadly, the concentration at which the toxic effect on the cells reaches its halfway point – is 100 µM.

The compound `CCN(CC)C(=O)c1ccc2c(NC3CCN(Cc4ccccc4)CC3)c3ccccc3nc2c1` came in with a CC50 of 150 µM. This CC50 lies about 1.5-fold higher than the previous one.

With `CCN(CC)C(=O)c1cccc2c(NC3CCN(Cc4ccccc4)CC3)c3ccccc3nc12`, the CC50 was 350 µM.

Compound `CN1CCN(C(=O)c2cccc3c(NCCc4c[nH]c5ccccc45)c4ccccc4nc23)CC1` displayed a half-maximal cytotoxic concentration (CC50) of 150 µM.

Take `CN1CCN(C(=O)c2ccc3c(Oc4ccccc4)c4ccccc4nc3c2)CC1`: the CC50 came out at 100 µM.

Compound `O=C(c1cccc2c(Oc3ccccc3)c3ccccc3nc12)N1CCOCC1` displayed a half-maximal cytotoxic concentration (CC50) of 155 µM. This CC50 is about 1.6-fold higher than that of the compound before.

The subject of another data set is Vero. Put plainly: Cytotoxicity against Vero cells by MTT assay. The data set is classed as functional. To be noted: Chlorocebus sabaeus. Summed up:
as §2
Compound `O=C(c1cccc2c(NCCc3c[nH]c4ccccc34)c3ccccc3nc12)N1CCOCC1` showed a CC50 of 60 µM. That is a double-digit micromolar value.

`CN1CCN(C(=O)c2ccc3nc4ccccc4c(NCCc4c[nH]c5ccccc45)c3c2)CC1` came in with a CC50 of 65 µM.

`CN1CCN(C(=O)c2ccc3nc4ccccc4c(Oc4ccccc4)c3c2)CC1` gave a CC50 of 80 µM.

With `CCN(CC)C(=O)c1ccc2c(NC3CCN(Cc4ccccc4)CC3)c3ccccc3nc2c1`, the CC50 was 55 µM.

As for `CCN(CC)C(=O)c1cccc2c(NC3CCN(Cc4ccccc4)CC3)c3ccccc3nc12`, the CC50 is 75 µM. This CC50 and that of the compound before are within 1.5-fold of each other.

With `CN1CCN(C(=O)c2cccc3c(NCCc4c[nH]c5ccccc45)c4ccccc4nc23)CC1`, the CC50 came out at 50 µM.

In the case of `CN1CCN(C(=O)c2ccc3c(Oc4ccccc4)c4ccccc4nc3c2)CC1`, the 50% cytotoxic concentration (CC50) was determined as 40 µM.

Compound `O=C(c1cccc2c(Oc3ccccc3)c3ccccc3nc12)N1CCOCC1` yielded a CC50 of 45 µM.
